Data set [1] deals with Yellow fever virus. Description: Antiviral activity against luciferase reporting full length Yellow fever virus infected in BHK15 cells assessed as reduction in virus infectivity ncubated at 50 uM at 37 degC for 36 hrs by luciferase reporter gene assay. It counts as functional. The conditions noted are these: BHK15, 36 h.
Data set [2] in a line: Toxicity against uninfected BHK cells assessed as growth inhibition incubated at 37 degC for 36 hrs by XTT assay. Conditions: hamster. It counts as cell-based, Mesocricetus auratus. Put shortly:
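Confluent BHK-15 cells were exposed to serial dilutions of compound (DMSO stocks) for ~36 h at 37 °C, 5% CO2. Medium was then replaced, and XTT substrate was added for 2 h at 37 °C before reading OD450. Values were compared with 1% DMSO-treated cells to calculate GI50.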
On the technique in general: Tetrazolium dyes change colour on reduction, which living cells bring about.

Data set [3] is described as follows: Therapeutic index, ratio of GI50 for uninfected BHK cells to EC50 for luciferase reporting full length Yellow fever virus. It counts as cell-based. The conditions noted are these: hamster, read-out: TI. Put shortly:
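TI is GI50 in uninfected BHK cells (XTT, ~36 h) divided by EC50. EC50 was estimated by nonlinear regression against DMSO-treated infected cells.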

Data set [4] has as its system Yellow fever virus. Description: microbe, parasite or virus in culture. It counts as functional, organism-based. Conditions: BHK15, 36 h.
Data set [5] deals with T1, Luciferin 4-monooxygenase (Luciola lateralis) (UniProt Q01158).
T1 sequence (whole entry): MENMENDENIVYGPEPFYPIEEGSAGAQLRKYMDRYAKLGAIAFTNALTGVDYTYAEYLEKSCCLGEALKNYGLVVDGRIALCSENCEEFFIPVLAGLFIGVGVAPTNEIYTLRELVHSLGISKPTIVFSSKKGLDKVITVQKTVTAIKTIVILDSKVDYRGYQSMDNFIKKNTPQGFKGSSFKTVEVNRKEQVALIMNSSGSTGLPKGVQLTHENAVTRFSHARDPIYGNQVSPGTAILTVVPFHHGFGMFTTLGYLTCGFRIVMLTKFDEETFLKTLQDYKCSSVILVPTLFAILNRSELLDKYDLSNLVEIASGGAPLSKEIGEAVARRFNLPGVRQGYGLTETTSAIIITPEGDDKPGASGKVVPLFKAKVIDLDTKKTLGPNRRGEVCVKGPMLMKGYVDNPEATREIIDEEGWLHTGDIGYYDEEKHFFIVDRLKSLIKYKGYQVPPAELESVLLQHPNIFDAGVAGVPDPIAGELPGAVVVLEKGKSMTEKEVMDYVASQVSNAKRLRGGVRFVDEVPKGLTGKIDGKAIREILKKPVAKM
Kind of data set: Inhibition of firefly luciferase expressed in BHK15 cells transfected with luciferase-pcDNA3 incubated at 37 degC for 20 hrs by luciferase reporter gene assay. It counts as cell-based. The conditions noted are these: Aquatica lateralis. In outline: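 BHK-15 cells grown to confluency, transfected with firefly luciferase-pcDNA3 plasmid by Lipofectamine; complexes removed at 3 h and replaced with medium holding serial compound dilutions from DMSO stock; 37 °C, 5% CO2, 20 h. Cells lysed and luminescence read with firefly luciferase substrate; signal compared with 1% DMSO-treated cells. Controls: uninfected, infected, DMSO-treated.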
For orientation: A reporter such as luciferase makes a cellular process visible.

Molecules are shown by their SMILES. Activity calls are given as the source filed them. The rule behind the calls is not given here.

By inhibition is commonly meant the relative decrease from the control value, in per cent. On to `COC(=O)c1sc(-c2ccc(OC)cc2)nc1C(Br)Br`, for which, in the data set on Yellow fever virus [1], the inhibition at 50 µM was less than 50%.

Consider `COC(=O)c1sc(-c2ccccc2)nc1C(Br)Br`, for which the inhibition at 50 µM in the data set with Yellow fever virus [1] is less than 50%.

A word on the GI50: it is the concentration at which growth is held to half of that of the control. The term EC50 denotes the concentration needed to bring the measured effect to its halfway point. Higher therefore signals lower potency in that assay. `CCCc1ccc(-c2nc(C)c(C(=O)OC)s2)cc1`: the GI50 at 36 h in data set [2] stood at 499 µM. The selectivity ratio in data set [3] was 12. Besides, the concentration giving a half-maximal response (EC50) in the data set with Yellow fever virus [4] was 34.3 µM. Moreover, the inhibition at 50 µM in the data set on Yellow fever virus [1] was 83.2%.

As to `CCCCCc1ccc(-c2nc(C)c(C(=O)OC)s2)cc1`, the GI50 at 36 h in data set [2] came to 41.5 µM. The selectivity ratio in data set [3] came to 1.1. Further, the EC50 with Yellow fever virus [4] was 38.9 µM. Also, the inhibition at 50 µM with Yellow fever virus [1] is 98.6%.

Take `CCCCc1ccc(-c2nc(C)c(C(C)=O)s2)cc1`: the GI50 at 36 h in data set [2] was determined as 59.4 µM. Also, the selectivity ratio in data set [3] turned out to be 6. The compound further showed a 50% effective concentration (EC50) in the data set with Yellow fever virus [4] of 10.1 µM. Also, the inhibition at 50 µM with Yellow fever virus [1] is 99.8%.

Regarding `COC(=O)c1sc(-c2cccc(Br)c2)nc1C`, the inhibition at 50 µM with Yellow fever virus [1] is less than 50%.

As for `COC(=O)c1sc(-c2ccc3ccccc3c2)nc1C(Br)Br`, the inhibition at 50 µM in the data set with Yellow fever virus [1] came to 26%.

On to `COC(=O)c1sc(Cc2ccccc2)nc1C`, for which the inhibition at 50 µM with Yellow fever virus [1] was -23.8%.

For the compound `CCCCc1ccc(-c2nc(C)c(/C(C)=N/NC(=N)N)s2)cc1`, the concentration for 50% growth inhibition (GI50) at 36 h in data set [2] is 353 µM. Also, the inhibition result in data set [5] was “inactive”. The selectivity ratio in data set [3] was 147. The compound further yielded a half-maximal effective concentration (EC50) with Yellow fever virus [4] of 2.4 µM. Also, the inhibition at 50 µM in the data set on Yellow fever virus [1] came to 99.2%.

For the compound `COC(=O)c1sc(-c2ccccc2Br)nc1C`, the inhibition at 50 µM in the data set on Yellow fever virus [1] is less than 50%.

With `COC(=O)c1sc(-c2ccc(F)cc2)nc1C(Br)Br`, in the data set on Yellow fever virus [1], the inhibition at 50 µM was less than 50%.

For `COC(=O)c1sc(-c2ccc(C(F)(F)F)cc2)nc1C(Br)Br`, the 50% growth inhibitory concentration (GI50) at 36 h in data set [2] stood at 262 µM. The selectivity ratio in data set [3] amounted to 26. The same compound displayed an EC50 in the data set on Yellow fever virus [4] of 10.6 µM. Further, the inhibition at 50 µM in the data set with Yellow fever virus [1] was determined as 91%.

Consider `COC(=O)c1sc(-c2ccccc2)nc1C`, for which the inhibition at 50 µM in the data set with Yellow fever virus [1] is less than 50%.

Regarding `COC(=O)c1sc(Cc2ccc(Cl)cc2)nc1C`, the inhibition at 50 µM in the data set on Yellow fever virus [1] was -6.5%.

For the compound `COC(=O)c1sc(-c2ccccc2Br)nc1C(Br)Br`, the inhibition at 50 µM in the data set with Yellow fever virus [1] is less than 50%.

With `CCCCc1ccc(-c2nc(C)c(C(=O)OC)s2)cc1`, in data set [2], the 50% growth inhibitory concentration (GI50) at 36 h stood at 63.1 µM. For the same compound, in data set [3], the selectivity ratio turned out to be 22. For the same compound, the EC50 in the data set on Yellow fever virus [4] was determined as 2.8 µM. In addition, in the data set on Yellow fever virus [1], the inhibition at 50 µM was found to be 91.9%.

Turning to `Nc1ccccc1SCc1csc(-c2ccc(Cl)cc2)n1`, in data set [2], the GI50 at 36 h was determined as 61 µM. In addition, the selectivity ratio in data set [3] stood at 2.

Consider `CCCCc1ccc(-c2nc(C)c(C(=O)O)s2)cc1`, for which the GI50 at 36 h in data set [2] is 366 µM. Besides, in the data set with Yellow fever virus [4], the EC50 turned out to be 203 µM. The inhibition at 50 µM in the data set with Yellow fever virus [1] was 83.2%.

Regarding `COC(=O)c1sc(-c2ccccc2Cl)nc1C`, the inhibition at 50 µM in the data set on Yellow fever virus [1] was less than 50%.

Take `COC(=O)c1sc(-c2ccc(Cl)c(Cl)c2)nc1C`: the inhibition at 50 µM in the data set on Yellow fever virus [1] was -8.2%.

As to `COC(=O)c1sc(-c2ccc(C(C)(C)C)cc2)nc1C`, the inhibition at 50 µM in the data set on Yellow fever virus [1] is less than 50%.

On to `COC(=O)c1sc(-c2ccc(Br)cc2)nc1C(Br)Br`, for which the 50% growth inhibitory concentration (GI50) at 36 h in data set [2] was found to be 408 µM. Further, in data set [3], the selectivity ratio was 121. Further, the response with Yellow fever virus [4] was half-maximal at 3.3 µM (EC50). For the same compound, the inhibition at 50 µM in the data set on Yellow fever virus [1] came out at 81.9%.

On to `COC(=O)c1sc(-c2ccccc2F)nc1C`, for which the inhibition at 50 µM in the data set on Yellow fever virus [1] is less than 50%.

As to `COC(=O)c1sc(-c2ccccc2F)nc1C(Br)Br`, the inhibition at 50 µM in the data set on Yellow fever virus [1] is less than 50%.

For the compound `COC(=O)c1sc(-c2ccc(Br)cc2)nc1C`, in the data set on Yellow fever virus [1], the inhibition at 50 µM was less than 50%.

With `COC(=O)c1sc(-c2ccc(F)cc2)nc1C`, in the data set on Yellow fever virus [1], the inhibition at 50 µM was less than 50%.

In the case of `CCCCc1ccc(-c2nc(C)c(C(=O)SC)s2)cc1`, the concentration for 50% growth inhibition (GI50) at 36 h in data set [2] came out at 46.5 µM. Also, the selectivity ratio in data set [3] stood at 1. Besides, the EC50 in the data set with Yellow fever virus [4] came out at 45.6 µM. The inhibition at 50 µM with Yellow fever virus [1] stood at 94.1%.

In the case of `COC(=O)c1sc(-c2ccccc2Cl)nc1C(Br)Br`, in the data set with Yellow fever virus [1], the inhibition at 50 µM was less than 50%.

Turning to `COC(=O)c1sc(-c2cccc(Br)c2)nc1C(Br)Br`, in data set [2], the GI50 at 36 h stood at 26.5 µM. Besides, in data set [3], the selectivity ratio is 1. The EC50 in the data set on Yellow fever virus [4] was determined as 26 µM. For the same compound, in the data set on Yellow fever virus [1], the inhibition at 50 µM came out at 93%.

As to `COC(=O)c1sc(-c2ccc(OC)cc2)nc1C`, in the data set on Yellow fever virus [1], the inhibition at 50 µM was less than 50%.

Take `COC(=O)c1sc(-c2ccc(Cl)c(Cl)c2)nc1C(Br)Br`: the inhibition at 50 µM in the data set on Yellow fever virus [1] worked out at 42.2%.
